For assay [1], the target named is Rhodesain (Trypanosoma brucei rhodesiense) (UniProt Q95PM0). The experiment in a line: Inhibition of Trypanosoma brucei rhodesiense rhodesain after 12 hrs by fluorescence spectroscopy-based on-bead assay. Also noted: concentration or dose not given beside the values. The following applies: concentration not given here. The method, boiled down: (§1)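 Library members on resin (PEGA, theoretical loading 0.40 mmol/g; added as DMSO suspension, 0.64 mM final inhibitor) preincubated with enzyme 12 h, then Cbz-Phe-Arg-AMC 40 μM added; AMC release followed by fluorescence (ex 380/em 460 nm). Kinetics compared with inhibitor-free amino-PEGA resin.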
Rhodesain (Trypanosoma brucei rhodesiense), sequence (Q95PM0 1-450): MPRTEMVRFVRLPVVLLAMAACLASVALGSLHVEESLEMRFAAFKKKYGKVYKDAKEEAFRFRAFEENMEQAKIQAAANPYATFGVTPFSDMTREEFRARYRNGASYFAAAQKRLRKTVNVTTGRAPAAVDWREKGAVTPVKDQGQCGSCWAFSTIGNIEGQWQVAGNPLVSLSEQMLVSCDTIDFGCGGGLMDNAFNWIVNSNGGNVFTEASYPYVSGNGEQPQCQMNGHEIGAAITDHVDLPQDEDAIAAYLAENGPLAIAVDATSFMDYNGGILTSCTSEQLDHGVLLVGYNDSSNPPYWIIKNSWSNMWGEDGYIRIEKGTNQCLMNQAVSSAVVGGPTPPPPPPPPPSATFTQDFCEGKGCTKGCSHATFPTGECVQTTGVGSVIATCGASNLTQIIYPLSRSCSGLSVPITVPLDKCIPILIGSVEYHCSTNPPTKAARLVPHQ

Assay [2] in a line: Inhibition of Plasmodium falciparum falcipain-2 after 12 hrs by fluorescence spectroscopy-based on-bead assay. To be noted: concentration not given here. Also noted: concentration or dose not given beside the values. The method, boiled down:
as §1

The values below come from ChEMBL document CHEMBL1155459, “On-bead screening of a combinatorial fumaric acid derived peptide library yields antiplasmodial cysteine protease inhibitors with unusual peptide sequences” (J Med Chem, 2009).

Square brackets hold non-standard residues; d marks the D form. Peptide text beside a SMILES is read from it. * marks the point of attachment. Fumaroyl(AlaGlyPheOH) = C[C@H](NC(=O)/C=C/C(=O)*)C(=O)NCC(=O)N[C@@H](Cc1ccccc1)C(=O)O; Chg = N[C@H](C(=O)O)C1CCCCC1; Dap = NC[C@H](N)C(=O)O

By inhibition is commonly meant the change of the read-out against control, counted positive when it falls. In the case of `CC[C@H](C)[C@H](NC(=O)[C@H](CCC(N)=O)NC(=O)/C=C/C(=O)N[C@@H](C)C(=O)NCC(=O)N[C@@H](Cc1ccccc1)C(=O)O)C(=O)N[C@@H](C)C(=O)N[C@H](C(N)=O)C(C)C` (HELM PEPTIDE1{[C[C@H](NC(=O)/C=C/C(=O)[*:2])C(=O)NCC(=O)N[C@@H](Cc1ccccc1)C(=O)O].Q.I.A.V.[am]}$$$$V2.0), the inhibition in assay [1] is 29%; in assay [2] it was 43%.
`CC(C)C[C@H](NC(=O)[C@H](Cc1ccccc1)NC(=O)/C=C/C(=O)N[C@@H](C)C(=O)NCC(=O)N[C@@H](Cc1ccccc1)C(=O)O)C(=O)N[C@@H](CC(C)C)C(=O)N[C@H](C(N)=O)C(C)C` (HELM PEPTIDE1{[C[C@H](NC(=O)/C=C/C(=O)[*:2])C(=O)NCC(=O)N[C@@H](Cc1ccccc1)C(=O)O].F.L.L.V.[am]}$$$$V2.0): the values for the inhibition in assay [1] and in assay [2] were 69% and 62%, respectively.
With `CC[C@H](C)[C@H](NC(=O)[C@H](CCC(N)=O)NC(=O)/C=C/C(=O)NCC(=O)NCC(=O)N[C@@H](Cc1ccccc1)C(=O)O)C(=O)N[C@@H](CC(C)C)C(=O)N[C@H](C(N)=O)C(C)C` (HELM PEPTIDE1{[O=C(/C=C/C(=O)[*:2])NCC(=O)NCC(=O)N[C@@H](Cc1ccccc1)C(=O)O].Q.I.L.V.[am]}$$$$V2.0), the results for the inhibition in assay [1] and in assay [2] were 52% and 44%, respectively.
`CC(C)C[C@H](NC(=O)[C@H](C)NC(=O)/C=C/C(=O)NCC(=O)NCC(=O)N[C@@H](Cc1ccccc1)C(=O)O)C(=O)N[C@@H](C)C(=O)N[C@H](C(N)=O)C(C)C` (HELM PEPTIDE1{[O=C(/C=C/C(=O)[*:2])NCC(=O)NCC(=O)N[C@@H](Cc1ccccc1)C(=O)O].A.L.A.V.[am]}$$$$V2.0): the inhibition in assay [1] came to 40%; in assay [2] it was 57%.
The matching figures for `CC(C)C[C@H](NC(=O)[C@@H](NC(=O)[C@H](Cc1ccccc1)NC(=O)/C=C/C(=O)NCC(=O)NCC(=O)N[C@@H](Cc1ccccc1)C(=O)O)c1ccccc1)C(=O)N[C@H](C(N)=O)C(C)C` (HELM PEPTIDE1{[O=C(/C=C/C(=O)[*:2])NCC(=O)NCC(=O)N[C@@H](Cc1ccccc1)C(=O)O].F.[Phg].L.V.[am]}$$$$V2.0): 71% and 40%.
The matching figures for `CC(C)[C@H](NC(=O)[C@@H](NC(=O)[C@H](Cc1ccccc1)NC(=O)[C@H](Cc1ccccc1)NC(=O)/C=C/C(=O)N[C@@H](C)C(=O)NCC(=O)N[C@@H](Cc1ccccc1)C(=O)O)C(C)C)C(N)=O` (HELM PEPTIDE1{[C[C@H](NC(=O)/C=C/C(=O)[*:2])C(=O)NCC(=O)N[C@@H](Cc1ccccc1)C(=O)O].F.F.V.V.[am]}$$$$V2.0): 38% and 37%.
On to `CC(C)C[C@H](NC(=O)[C@@H](NC(=O)[C@H](CC(N)=O)NC(=O)/C=C/C(=O)N[C@@H](C)C(=O)NCC(=O)N[C@@H](Cc1ccccc1)C(=O)O)c1ccccc1)C(=O)N[C@H](C(N)=O)C(C)C` (HELM PEPTIDE1{[C[C@H](NC(=O)/C=C/C(=O)[*:2])C(=O)NCC(=O)N[C@@H](Cc1ccccc1)C(=O)O].N.[Phg].L.V.[am]}$$$$V2.0), for which the inhibition in assay [1] and in assay [2] was 55% throughout.
For `CC(C)[C@H](NC(=O)[C@H](C)NC(=O)[C@@H](NC(=O)[C@H](Cc1ccccc1)NC(=O)/C=C/C(=O)NCC(=O)NCC(=O)N[C@@H](Cc1ccccc1)C(=O)O)c1ccccc1)C(N)=O` (HELM PEPTIDE1{[O=C(/C=C/C(=O)[*:2])NCC(=O)NCC(=O)N[C@@H](Cc1ccccc1)C(=O)O].F.[Phg].A.V.[am]}$$$$V2.0), the figures for the inhibition in assay [1] and in assay [2] were 51% and 62%, respectively.
The matching figures for `CC(=O)NC[C@H](NC(=O)/C=C/C(=O)N[C@@H](C)C(=O)NCC(=O)N[C@@H](Cc1ccccc1)C(=O)O)C(=O)N[C@@H](CC(C)C)C(=O)N[C@@H](CC(C)C)C(=O)N[C@H](C(N)=O)C(C)C` (HELM PEPTIDE1{[C[C@H](NC(=O)/C=C/C(=O)[*:2])C(=O)NCC(=O)N[C@@H](Cc1ccccc1)C(=O)O].[O=C([C@H](CN[*:3])N[*:1])[*:2]].L.L.V.[am]}|PEPTIDE2{[ac]}$PEPTIDE1,PEPTIDE2,2:R3-1:R2$$$V2.0): 63% and 41%.
`CC(C)C[C@H](NC(=O)[C@H](CC(N)=O)NC(=O)/C=C/C(=O)N[C@@H](C)C(=O)NCC(=O)N[C@@H](Cc1ccccc1)C(=O)O)C(=O)N[C@@H](CC(C)C)C(=O)N[C@H](C(N)=O)C(C)C` (HELM PEPTIDE1{[C[C@H](NC(=O)/C=C/C(=O)[*:2])C(=O)NCC(=O)N[C@@H](Cc1ccccc1)C(=O)O].N.L.L.V.[am]}$$$$V2.0): the inhibition came to 59% in assay [1] and 57% in assay [2].
The matching figures for `CC(=O)NC[C@H](NC(=O)/C=C/C(=O)N[C@@H](C)C(=O)NCC(=O)N[C@@H](Cc1ccccc1)C(=O)O)C(=O)N[C@H](C(=O)N[C@@H](C)C(=O)N[C@H](C(N)=O)C(C)C)C1CCCCC1` ({Fumaroyl(AlaGlyPheOH)}-[Dap](Ac)[Chg]AV-NH2): 29% and 35%.
The matching figures for `CC(C)[C@H](NC(=O)[C@H](C)NC(=O)[C@H](Cc1ccccc1)NC(=O)[C@H](Cc1ccccc1)NC(=O)/C=C/C(=O)N[C@@H](C)C(=O)NCC(=O)N[C@@H](Cc1ccccc1)C(=O)O)C(N)=O` (HELM PEPTIDE1{[C[C@H](NC(=O)/C=C/C(=O)[*:2])C(=O)NCC(=O)N[C@@H](Cc1ccccc1)C(=O)O].F.F.A.V.[am]}$$$$V2.0): 37% and 30%.
The matching figures for `CC[C@H](C)[C@H](NC(=O)[C@H](Cc1ccccc1)NC(=O)/C=C/C(=O)NCC(=O)NCC(=O)N[C@@H](Cc1ccccc1)C(=O)O)C(=O)N[C@H](C(=O)N[C@H](C(N)=O)C(C)C)C(C)C` (HELM PEPTIDE1{[O=C(/C=C/C(=O)[*:2])NCC(=O)NCC(=O)N[C@@H](Cc1ccccc1)C(=O)O].F.I.V.V.[am]}$$$$V2.0): 50% and 58%.
Consider `CC[C@H](C)[C@H](NC(=O)[C@H](Cc1ccccc1)NC(=O)/C=C/C(=O)N[C@@H](C)C(=O)NCC(=O)N[C@@H](Cc1ccccc1)C(=O)O)C(=O)N[C@@H](CC(C)C)C(=O)N[C@H](C(N)=O)C(C)C` (HELM PEPTIDE1{[C[C@H](NC(=O)/C=C/C(=O)[*:2])C(=O)NCC(=O)N[C@@H](Cc1ccccc1)C(=O)O].F.I.L.V.[am]}$$$$V2.0), for which the inhibition in assay [1] is 61%; in assay [2], 51%.
The matching figures for `CC(C)[C@H](NC(=O)[C@@H](NC(=O)[C@H](Cc1ccccc1)NC(=O)[C@H](CC(N)=O)NC(=O)/C=C/C(=O)N[C@@H](C)C(=O)NCC(=O)N[C@@H](Cc1ccccc1)C(=O)O)C(C)C)C(N)=O` (HELM PEPTIDE1{[C[C@H](NC(=O)/C=C/C(=O)[*:2])C(=O)NCC(=O)N[C@@H](Cc1ccccc1)C(=O)O].N.F.V.V.[am]}$$$$V2.0): 53% and 54%.
The matching figures for `CC(C)[C@H](NC(=O)[C@H](C)NC(=O)[C@H](Cc1ccccc1)NC(=O)[C@H](C)NC(=O)/C=C/C(=O)N[C@@H](C)C(=O)NCC(=O)N[C@@H](Cc1ccccc1)C(=O)O)C(N)=O` (HELM PEPTIDE1{[C[C@H](NC(=O)/C=C/C(=O)[*:2])C(=O)NCC(=O)N[C@@H](Cc1ccccc1)C(=O)O].A.F.A.V.[am]}$$$$V2.0): 18% and 51%.
Take `CC(C)[C@H](NC(=O)[C@@H](NC(=O)[C@@H](NC(=O)[C@H](Cc1ccccc1)NC(=O)/C=C/C(=O)NCC(=O)NCC(=O)N[C@@H](Cc1ccccc1)C(=O)O)c1ccccc1)C(C)C)C(N)=O` (HELM PEPTIDE1{[O=C(/C=C/C(=O)[*:2])NCC(=O)NCC(=O)N[C@@H](Cc1ccccc1)C(=O)O].F.[Phg].V.V.[am]}$$$$V2.0): the inhibition in assay [1] was 68%; in assay [2] it was 35%.
The matching figures for `CC(C)[C@H](NC(=O)[C@H](C)NC(=O)[C@@H](NC(=O)[C@H](CCC(N)=O)NC(=O)/C=C/C(=O)N[C@@H](C)C(=O)NCC(=O)N[C@@H](Cc1ccccc1)C(=O)O)c1ccccc1)C(N)=O` (HELM PEPTIDE1{[C[C@H](NC(=O)/C=C/C(=O)[*:2])C(=O)NCC(=O)N[C@@H](Cc1ccccc1)C(=O)O].Q.[Phg].A.V.[am]}$$$$V2.0): 12% and 55%.
The matching figures for `CC[C@H](C)[C@H](NC(=O)[C@H](CNC(C)=O)NC(=O)/C=C/C(=O)NCC(=O)NCC(=O)N[C@@H](Cc1ccccc1)C(=O)O)C(=O)N[C@H](C(=O)N[C@H](C(N)=O)C(C)C)C(C)C` (HELM PEPTIDE1{[O=C(/C=C/C(=O)[*:2])NCC(=O)NCC(=O)N[C@@H](Cc1ccccc1)C(=O)O].[O=C([C@H](CN[*:3])N[*:1])[*:2]].I.V.V.[am]}|PEPTIDE2{[ac]}$PEPTIDE1,PEPTIDE2,2:R3-1:R2$$$V2.0): 41% and 28%.
The matching figures for `CC(C)C[C@H](NC(=O)[C@H](CCC(N)=O)NC(=O)/C=C/C(=O)N[C@@H](C)C(=O)NCC(=O)N[C@@H](Cc1ccccc1)C(=O)O)C(=O)N[C@@H](C)C(=O)N[C@H](C(N)=O)C(C)C` (HELM PEPTIDE1{[C[C@H](NC(=O)/C=C/C(=O)[*:2])C(=O)NCC(=O)N[C@@H](Cc1ccccc1)C(=O)O].Q.L.A.V.[am]}$$$$V2.0): 7% and 54%.
`CC(C)[C@H](NC(=O)[C@@H](NC(=O)[C@@H](NC(=O)[C@H](C)NC(=O)/C=C/C(=O)N[C@@H](C)C(=O)NCC(=O)N[C@@H](Cc1ccccc1)C(=O)O)c1ccccc1)C(C)C)C(N)=O` (HELM PEPTIDE1{[C[C@H](NC(=O)/C=C/C(=O)[*:2])C(=O)NCC(=O)N[C@@H](Cc1ccccc1)C(=O)O].A.[Phg].V.V.[am]}$$$$V2.0): the inhibition in assay [1] stood at 50%; in assay [2], 38%.
The matching figures for `CC[C@H](C)[C@H](NC(=O)[C@H](C)NC(=O)/C=C/C(=O)N[C@@H](C)C(=O)NCC(=O)N[C@@H](Cc1ccccc1)C(=O)O)C(=O)N[C@@H](C)C(=O)N[C@H](C(N)=O)C(C)C` (HELM PEPTIDE1{[C[C@H](NC(=O)/C=C/C(=O)[*:2])C(=O)NCC(=O)N[C@@H](Cc1ccccc1)C(=O)O].A.I.A.V.[am]}$$$$V2.0): 9% and 37%.
